Source: ChEMBL document CHEMBL3414455, “Boronic species as promising inhibitors of the Staphylococcus aureus NorA efflux pump: study of 6-substituted pyridine-3-boronic acid derivatives” (Eur J Med Chem, 2015)
≈ marks a conversion by molar mass, not a printed value.

Key:
Staphylococcus aureus [1] = assay: Antibacterial activity against methicillin-susceptible […] Staphylococcus aureus ATCC 25923 after 24 hrs by two fold microdilution method; type: functional; details: ATCC 25923, 24 h
In short: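 Broth microdilution in Mueller-Hinton broth, about 10^6 CFU/mL per well, inoculum from an 18 h culture at 37°C. Compounds were dissolved in DMSO and tested in twofold serial dilutions, top 128 mg/L, or the highest fully soluble level (at least 16 mg/L). MIC is the lowest concentration giving complete growth inhibition after 24 h at 37°C, read at 620 nm and visually, in duplicate.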

Staphylococcus aureus [2] = assay: Antibacterial activity against fluoroquinolone-resistant Staphylococcus aureus 1199B overexpressing NorA after 24 hrs by two fold microdilution method; type: functional
[3] = target: T1, Quinolone resistance protein NorA (Staphylococcus aureus) (UniProt P0A0J7); assay: Inhibition of NorA in fluoroquinolone-resistant Staphylococcus aureus 1199B assessed as minimum modulatory concentration require to potentiate 4 ug/ml ciprofloxacin-induced antibacterial activity
T1 sequence (whole entry): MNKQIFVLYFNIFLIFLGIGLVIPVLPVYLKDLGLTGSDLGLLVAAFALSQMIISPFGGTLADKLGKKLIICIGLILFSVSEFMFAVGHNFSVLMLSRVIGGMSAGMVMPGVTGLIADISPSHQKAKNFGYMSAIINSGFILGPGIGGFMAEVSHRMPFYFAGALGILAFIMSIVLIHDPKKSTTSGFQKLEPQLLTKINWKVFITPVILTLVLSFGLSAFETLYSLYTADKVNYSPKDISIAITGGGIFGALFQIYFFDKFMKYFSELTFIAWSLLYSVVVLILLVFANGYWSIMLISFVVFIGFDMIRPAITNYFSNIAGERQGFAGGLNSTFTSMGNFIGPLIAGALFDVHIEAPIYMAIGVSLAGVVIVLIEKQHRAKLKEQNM

[4] = target: T1, Quinolone resistance protein NorA (Staphylococcus aureus); assay: Inhibition of NorA in fluoroquinolone-resistant Staphylococcus aureus 1199B assessed as minimum modulatory concentration require to potentiate 2 ug/ml ciprofloxacin-induced antibacterial activity
[5] = Cytotoxicity against human KB cells assessed as growth inhibition at 10 uM after 72 hrs by MTS assay relative to control; type: cell-based; details: read-out: GI
In short: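 KB cells were grown in D-MEM with 10% FCS at 37°C under 5% CO2. Compounds in DMSO (1% final) were added 24 h after plating, and cells were exposed for 72 h. MTS was then added for 3 h and absorbance read at 490 nm. Inhibition = (1 − OD treated/OD DMSO control) × 100, in triplicate. Docetaxel 0.15 nM served as positive control.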

[6] = target: T1, Quinolone resistance protein NorA (Staphylococcus aureus); assay: Inhibition of NorA in fluoroquinolone-resistant Staphylococcus aureus 1199B assessed as minimum modulatory concentration require to potentiate 16 ug/ml norfloxacin-induced antibacterial activity
Staphylococcus aureus [7] = assay: microbe, parasite or virus in culture; details: 1199B, 24 h
[8] = target: T1, Quinolone resistance protein NorA (Staphylococcus aureus); assay: Inhibition of NorA in fluoroquinolone-resistant Staphylococcus aureus 1199B assessed as minimum modulatory concentration require to potentiate 2 ug/ml ciprofloxacin-induced antibacterial activity at MMC relative to control
[9] = Cytotoxicity against human KB cells assessed as growth inhibition at 10^-6 M after 72 hrs by MTS assay relative to control; type: cell-based; details: read-out: GI
[10] = target: T1, Quinolone resistance protein NorA (Staphylococcus aureus); assay: Inhibition of NorA in fluoroquinolone-resistant Staphylococcus aureus 1199B assessed as increase in ethidium bromide uptake at 20 ug/ml after 20 mins by fluorimetry relative to control
In short: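 Mid-log cells (overnight culture diluted 20-fold, 3.5 h, 37°C, 130 rpm) resuspended in Mueller-Hinton broth containing 10 mg/L EtBr, 37°C; compound added at 10 min (final 20 mg/L), fluorescence (ex 530/em 600 nm) followed 20 more min; rise over pre-addition baseline; reserpine 5 and 20 µg/mL positive, 1.6% DMSO negative; two or three experiments.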

[11] = target: ATP-dependent translocase ABCB1 (Homo sapiens, UniProt P08183); assay: Inhibition of MDR1 in human NCI-ADR-RES cells assessed as increase in rhodamine-123 uptake at 1 to 100 uM after 1 hr by fluorescence assay; type: cell-based
In short: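 NCI/ADR-RES cells (P-gp overexpressing) were seeded at 60,000/well in RPMI. After 24 h they were washed with PBS and given compound (100, 10, 1 µM) plus 12.5 µM rhodamine 123 in FCS-free medium for 1 h at 37°C, 5% CO2. Cells were then washed, lysed in 20 mM Tris pH 7.7 with 0.2% SDS, and fluorescence read at 507/528 nm.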

Structure (SMILES)	MIC (Staphylococcus aureus [1])	MIC (Staphylococcus aureus [2])	MMC [3]	MMC [4]	inhibition at 72 h, 10 µM [5]	MMC [6]	MIC (Staphylococcus aureus [7])	fold change (FC) [8]	inhibition at 72 h, 1 µM [9]	inhibition [10]	inhibition (INH) [11]
CCCCCOc1ccc(B(O)O)cn1	> 128 µg/mL	> 128 µg/mL	2 µg/mL	306 µM	16%	64 µg/mL					
OB(O)c1ccc(OCCCCCCc2ccccc2)nc1	> 16 µg/mL	> 16 µg/mL	0.5 µg/mL	13.4 µM	46%						
CC1(C)S[C@@H]2[C@H](NC(=O)[C@H](N)c3ccccc3)C(=O)N2[C@H]1C(=O)O [AMPICILLIN]	0.25 µg/mL (≈ 0.715 µM)										
O=C(O)c1cn(C2CC2)c2cc(N3CCNCC3)c(F)cc2c1=O [CIPROFLOXACIN]		8 µg/mL (≈ 24.1 µM)					0.5 µg/mL (≈ 1.51 µM)				
Cc1cc(B(O)O)cnc1OCc1ccccc1		> 128 µg/mL	4 µg/mL	65.8 µM	15%	8 µg/mL					
OB(O)c1ccc(OCCCc2ccccc2)nc1	> 128 µg/mL	> 128 µg/mL	0.5 µg/mL	15.6 µM	83%	8 µg/mL		4	9%	43%	Not Active
OB(O)c1ccc(OCCCCCCCc2ccccc2)nc1	> 16 µg/mL	> 16 µg/mL	0.5 µg/mL	12.8 µM	62%						
OB(O)c1ccc(OCc2ccc(F)cc2)nc1	> 128 µg/mL	> 128 µg/mL	2 µg/mL	130 µM	8%	64 µg/mL					
OB(O)c1ccc(OCCCCc2ccccc2)nc1	64 µg/mL (≈ 236 µM)	32 µg/mL (≈ 118 µM)	0.25 µg/mL	14.8 µM	13%	8 µg/mL		4		42%	Not Active
OB(O)c1ccc(OCCc2ccccc2)nc1	> 128 µg/mL	> 128 µg/mL	1 µg/mL	65.8 µM	28%	16 µg/mL					
OB(O)c1ccc(Oc2ccccc2)nc1	> 128 µg/mL	> 128 µg/mL	2 µg/mL	298 µM	14%	128 µg/mL					
COc1cc(COc2ccc(B(O)O)cn2)cc(OC)c1OC	> 128 µg/mL	> 128 µg/mL	8 µg/mL		3%						
CCn1cc(C(=O)O)c(=O)c2cc(F)c(N3CCNCC3)cc21 [NORFLOXACIN]		64 µg/mL (≈ 200 µM)									
OB(O)c1ccc(OCc2ccccc2)nc1	> 128 µg/mL	> 128 µg/mL	1 µg/mL	69.8 µM		32 µg/mL		4			
OB(O)c1ccc(NCc2ccccc2)nc1	> 128 µg/mL	> 128 µg/mL	32 µg/mL	561 µM	0%						
CCCCOc1ccc(B(O)O)cn1	> 128 µg/mL	> 128 µg/mL	2 µg/mL	328 µM	1%	64 µg/mL					
CCCCCCCCCCCCOc1ccc(B(O)O)cn1	> 16 µg/mL	> 16 µg/mL	> 16 µg/mL	> 16 µg/mL	13%						
OB(O)c1ccc(Oc2ccc(Cl)cc2Cl)nc1		128 µg/mL (≈ 451 µM)	1 µg/mL	56.4 µM	1%	32 µg/mL					
CCCCCCCOc1ccc(B(O)O)cn1	> 16 µg/mL	> 16 µg/mL	0.5 µg/mL	33.7 µM	73%	8 µg/mL					
COC(=O)[C@H]1[C@H]2C[C@@H]3c4[nH]c5cc(OC)ccc5c4CCN3C[C@H]2C[C@@H](OC(=O)c2cc(OC)c(OC)c(OC)c2)[C@@H]1OC				6.57 µM							
CCCOc1ccc(B(O)O)cn1	> 128 µg/mL	> 128 µg/mL	4 µg/mL	> 128 µg/mL	0%	> 128 µg/mL					
OB(O)c1ccc(OCCCCCc2ccccc2)nc1		16 µg/mL (≈ 56.1 µM)	2 µg/mL	14 µM	60%				6%		
OB(O)c1ccc(OCc2ccc(Cl)c(Cl)c2)nc1		16 µg/mL (≈ 53.7 µM)	0.125 µg/mL	3.35 µM	44%				0%		
CCCCCCOc1ccc(B(O)O)cn1		> 128 µg/mL	2 µg/mL	71.7 µM	46%	16 µg/mL					
OB(O)c1cncc(OCc2ccccc2)c1	> 128 µg/mL	> 128 µg/mL	8 µg/mL	> 128 µg/mL	0%						
OB(O)c1ccc(OCc2ccc(Cl)cc2)nc1	≥ 128 µg/mL	128 µg/mL (≈ 486 µM)	1 µg/mL	121 µM	33%	16 µg/mL					
OB(O)c1ccc(SCc2ccccc2)nc1	64 µg/mL (≈ 261 µM)	64 µg/mL (≈ 261 µM)	0.5 µg/mL	65.3 µM	8%	16 µg/mL					
OB(O)c1ccc(OCc2ccc3c(c2)OCO3)nc1	> 128 µg/mL	> 128 µg/mL	64 µg/mL		0%						
